Results as given in ChEMBL document CHEMBL2390927, “Design, synthesis and antimicrobial evaluation of novel benzimidazole type of Fluconazole analogues and their synergistic effects with Chloromycin, Norfloxacin and Fluconazole” (2013).

Columns and labels:
Aspergillus flavus [1] = test: Antifungal activity against Aspergillus flavus after 24 hrs by two-fold serial dilution method; type: functional
In short: (§1)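 Spore suspension in sterile distilled water from one-day-old cultures on Sabouraud agar, final 1–5 × 10³ spore mL⁻¹. Compound stocks diluted in sterile RPMI 1640 as two-fold serial dilutions in microdilution plates. MIC is the lowest concentration completely inhibiting growth. Growth monitored visually and spectrophotometrically, in triplicate.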

Micrococcus luteus [2] = test: Antibacterial activity against Micrococcus luteus ATCC 4698 after 24 hrs by two-fold serial dilution method; type: functional; details: ATCC 4698, 24 h
In short: (§2)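 MIC taken as the lowest concentration giving complete growth inhibition, by standard two-fold serial dilution in 96-well plates following NCCLS. Stocks in DMSO, diluted in Mueller–Hinton broth. Inoculum adjusted with sterile saline to 1 × 10⁵ CFU. DMSO with inoculum and no drug served as solvent control. Growth read visually and spectrophotometrically, in triplicate.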

Staphylococcus aureus [3] = test: Ratio of chloromycin MIC to compound MIC for Staphylococcus aureus ATCC 6538; type: functional
Escherichia coli [4] = test: Ratio of chloromycin MIC to compound MIC for Escherichia coli JM109; type: functional
Pseudomonas aeruginosa [5] = test: Ratio of chloromycin MIC to compound MIC for Pseudomonas aeruginosa ATCC 27853; type: functional
Candida [6] = test: Ratio of fluconazole MIC to compound MIC for Candida mycoderma; type: functional
Staphylococcus aureus [7] = test: Antibacterial activity against methicillin-resistant Staphylococcus aureus N315 after 24 hrs by two-fold serial dilution method; type: functional; details: N315, 24 h
Staphylococcus aureus [8] = test: Ratio of norfloxacin MIC to compound MIC for Staphylococcus aureus ATCC 6538; type: functional
Candida [9] = test: Antifungal activity against Candida mycoderma after 24 hrs by two-fold serial dilution method; type: functional; in short: as §1
Salmonella typhi [10] = test: Antibacterial activity against Bacillus typhi after 24 hrs by two-fold serial dilution method; type: functional, Salmonella enterica subsp. enterica serovar Typhi; details: Salmonella enterica
In short: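 Two-fold serial dilution in 96-well plates following NCCLS; compounds dissolved in DMSO as stocks, then diluted in Mueller-Hinton broth; bacterial suspension adjusted with sterile saline to 1 × 10⁵ CFU; MIC taken as lowest concentration completely inhibiting growth, monitored visually and spectrophotometrically; DMSO-plus-inoculum well as solvent control; triplicate.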

Cyberlindnera jadinii [11] = test: Antifungal activity against Candida utilis after 24 hrs by two-fold serial dilution method; type: functional; details: Williopsis jadinii; in short: as §1
Pseudomonas aeruginosa [12] = test: Antibacterial activity against Pseudomonas aeruginosa ATCC 27853 after 24 hrs by two-fold serial dilution method; type: functional; details: ATCC 27853, 24 h; in short: as §2
Escherichia coli [13] = test: Antibacterial activity against Escherichia coli JM109 after 24 hrs by two-fold serial dilution method; type: functional; details: JM109, 24 h
Bacillus subtilis [14] = test: Antibacterial activity against Bacillus subtilis ATCC 21216 after 24 hrs by two-fold serial dilution method; type: functional; details: ATCC 21216, 24 h; in short: as §2
Saccharomyces cerevisiae [15] = test: Antifungal activity against Saccharomyces cerevisiae after 24 hrs by two-fold serial dilution method; type: functional; in short: as §1
Staphylococcus aureus [16] = test: Antibacterial activity against Staphylococcus aureus ATCC 6538 after 24 hrs by two-fold serial dilution method; type: functional; details: ATCC 6538, 24 h
Bacillus [17] = test: Antibacterial activity against Bacillus proteus ATCC 13315 after 24 hrs by two-fold serial dilution method; type: functional; details: ATCC 13315, 24 h; in short: as §2
Candida albicans [18] = test: Antifungal activity against Candida albicans ATCC 76615 after 24 hrs by two-fold serial dilution method; type: functional; details: ATCC 76615, 24 h; in short: as §1
Saccharomyces cerevisiae [19] = test: Ratio of fluconazole MIC to compound MIC for Saccharomyces cerevisiae; type: functional
Staphylococcus aureus [20] = test: Potentiation of norfloxacin-induced antibacterial activity against Staphylococcus aureus ATCC 6538 at MIC after 24 hrs by two-fold serial dilution method; type: functional
Candida [21] = test: Potentiation of fluconazole-induced antifungal activity against Candida mycoderma at 4 times MIC after 24 hrs by two-fold serial dilution method; type: functional
Salmonella typhi [22] = test: Potentiation of chloromycin-induced antibacterial activity against Bacillus typhi at 4 times MIC after 24 hrs by two-fold serial dilution method; type: functional, Salmonella enterica subsp. enterica serovar Typhi
Aspergillus flavus [23] = test: Potentiation of fluconazole-induced antifungal activity against Aspergillus flavus at 4 times MIC after 24 hrs by two-fold serial dilution method; type: functional
Cyberlindnera jadinii [24] = test: Potentiation of fluconazole-induced antifungal activity against Candida utilis at 8 times MIC after 24 hrs by two-fold serial dilution method; type: functional
Bacillus [25] = test: Potentiation of chloromycin-induced antibacterial activity against Bacillus proteus ATCC 13315 at 2 times MIC after 24 hrs by two-fold serial dilution method; type: functional
Pseudomonas aeruginosa [26] = test: Potentiation of norfloxacin-induced antibacterial activity against Pseudomonas aeruginosa ATCC 27853 at 2 times MIC after 24 hrs by two-fold serial dilution method; type: functional
Saccharomyces cerevisiae [27] = test: Potentiation of fluconazole-induced antifungal activity against Saccharomyces cerevisiae at 4 times MIC after 24 hrs by two-fold serial dilution method; type: functional
Bacillus [28] = test: Potentiation of norfloxacin-induced antibacterial activity against Bacillus proteus ATCC 13315 at 2 times MIC after 24 hrs by two-fold serial dilution method; type: functional
Bacillus subtilis [29] = test: Potentiation of norfloxacin-induced antibacterial activity against Bacillus subtilis ATCC 21216 at 2 times MIC after 24 hrs by two-fold serial dilution method; type: functional
Micrococcus luteus [30] = test: Potentiation of chloromycin-induced antibacterial activity against Micrococcus luteus ATCC 4698 at 2 times MIC after 24 hrs by two-fold serial dilution method; type: functional
Escherichia coli [31] = test: Potentiation of chloromycin-induced antibacterial activity against Escherichia coli JM109 at MIC after 24 hrs by two-fold serial dilution method; type: functional
Staphylococcus aureus [32] = test: Potentiation of chloromycin-induced antibacterial activity against Staphylococcus aureus ATCC 6538 at MIC after 24 hrs by two-fold serial dilution method; type: functional
Micrococcus luteus [33] = test: Potentiation of norfloxacin-induced antibacterial activity against Micrococcus luteus ATCC 4698 at 2 times MIC after 24 hrs by two-fold serial dilution method; type: functional
Salmonella typhi [34] = test: Potentiation of norfloxacin-induced antibacterial activity against Bacillus typhi at 4 times MIC after 24 hrs by two-fold serial dilution method; type: functional, Salmonella enterica subsp. enterica serovar Typhi
Bacillus subtilis [35] = test: Potentiation of chloromycin-induced antibacterial activity against Bacillus subtilis ATCC 21216 at 4 times MIC after 24 hrs by two-fold serial dilution method; type: functional
Escherichia coli [36] = test: Potentiation of norfloxacin-induced antibacterial activity against Escherichia coli JM109 at 2 times MIC after 24 hrs by two-fold serial dilution method; type: functional
Candida albicans [37] = test: Potentiation of fluconazole-induced antifungal activity against Candida albicans ATCC 76615 at 4 times MIC after 24 hrs by two-fold serial dilution method; type: functional
Pseudomonas aeruginosa [38] = test: Potentiation of chloromycin-induced antibacterial activity against Pseudomonas aeruginosa ATCC 27853 at 2 times MIC after 24 hrs by two-fold serial dilution method; type: functional

FC(F)(F)c1cc(NCc2nc3ccccc3[nH]2)cc(C(F)(F)F)c1
4 µg/mL: MIC (Pseudomonas aeruginosa [12]) | MIC (Bacillus subtilis [14])
2 µg/mL: MIC (Candida [9]) | MIC (Salmonella typhi [10]) | MIC (Escherichia coli [13]) | MIC (Saccharomyces cerevisiae [15]) | MIC (Staphylococcus aureus [16]) | MIC (Bacillus [17]) | MIC (Candida albicans [18])
16 µg/mL: MIC (Staphylococcus aureus [7])
2: Ratio (Candida [6])
8 µg/mL: MIC (Aspergillus flavus [1]) | MIC (Micrococcus luteus [2]) | MIC (Cyberlindnera jadinii [11])
4: Ratio (Staphylococcus aureus [3]) | Ratio (Pseudomonas aeruginosa [5]) | Ratio (Staphylococcus aureus [8])
8: Ratio (Escherichia coli [4]) | Ratio (Saccharomyces cerevisiae [19])

Fc1ccc(CN(Cc2nc3ccccc3[nH]2)c2cc(C(F)(F)F)cc(C(F)(F)F)c2)c(F)c1
16 µg/mL: MIC (Aspergillus flavus [1]) | MIC (Pseudomonas aeruginosa [12]) | MIC (Escherichia coli [13]) | MIC (Bacillus subtilis [14]) | MIC (Saccharomyces cerevisiae [15]) | MIC (Bacillus [17]) | MIC (Candida albicans [18])
0.25: fractional inhibitory concentration index (FICI) (Staphylococcus aureus [20]) | fractional inhibitory concentration index (FICI) (Candida [21]) | fractional inhibitory concentration index (FICI) (Salmonella typhi [22]) | fractional inhibitory concentration index (FICI) (Bacillus [25]) | fractional inhibitory concentration index (FICI) (Bacillus [28]) | fractional inhibitory concentration index (FICI) (Bacillus subtilis [29]) | fractional inhibitory concentration index (FICI) (Escherichia coli [31]) | fractional inhibitory concentration index (FICI) (Staphylococcus aureus [32]) | fractional inhibitory concentration index (FICI) (Salmonella typhi [34]) | fractional inhibitory concentration index (FICI) (Candida albicans [37]) | fractional inhibitory concentration index (FICI) (Pseudomonas aeruginosa [38])
32 µg/mL: MIC (Staphylococcus aureus [7]) | MIC (Candida [9]) | MIC (Salmonella typhi [10]) | MIC (Cyberlindnera jadinii [11])
8 µg/mL: MIC (Micrococcus luteus [2]) | MIC (Staphylococcus aureus [16])
0.375: fractional inhibitory concentration index (FICI) (Aspergillus flavus [23]) | fractional inhibitory concentration index (FICI) (Pseudomonas aeruginosa [26]) | fractional inhibitory concentration index (FICI) (Saccharomyces cerevisiae [27]) | fractional inhibitory concentration index (FICI) (Micrococcus luteus [33]) | fractional inhibitory concentration index (FICI) (Bacillus subtilis [35]) | fractional inhibitory concentration index (FICI) (Escherichia coli [36])
0.5: fractional inhibitory concentration index (FICI) (Cyberlindnera jadinii [24]) | fractional inhibitory concentration index (FICI) (Micrococcus luteus [30])
